Results taken from ChEMBL document CHEMBL1128256, “Synthesis, biological evaluation, and structure analysis of a series of new 1,5-anhydrohexitol nucleosides” (J Med Chem, 1995).
In brackets after ≈: the same amount, converted by molar mass.

Assays:
E6SM [1] = assay: Tested for the minimum inhibitory concentration required to reduce herpes simplex virus type 2 (HSV-2) strain G induced cytopathogenicity by 50%.; format: functional; conditions: Homo sapiens
Outline: (§1)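 Inhibition of virus-induced cytopathogenicity in human embryonic skin-muscle (E6SM) fibroblasts seeded in 96-well trays. Viruses were HSV-1 (KOS, F, McIntyre), TK- HSV-1 B2006, TK-/TK+ HSV-1 clinical isolate VMW-1837 and HSV-2 (G, 196, Lyons). […] MCC is the lowest concentration giving microscopically detectable alteration of normal cell morphology; highest concentration tested was 400 µg/mL.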

E6SM [2] = assay: Tested for the minimum inhibitory concentration required to reduce herpes simplex virus type 2 (HSV-2) strain Lyons induced cytopathogenicity by 50%.; format: functional; conditions: Homo sapiens; outline: as §1
HEL [3] = assay: Tested for the cytotoxic concentration, required to reduce cell growth by 50% in human embryonic lung (HEL) cells.; format: functional
Outline: (§2)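 Virus plaque formation assay in human embryonic lung (HEL) cells seeded in 96-well trays. Targets were TK+ VZV (Oka, YS), TK- VZV (07/1, YS/R) and CMV (AD169, Davis). Value is the concentration that reduces plaque number by 50%. Cytotoxicity in HEL cells was taken as the concentration that reduces cell growth by 50%.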

E6SM [4] = assay: Tested for the minimum inhibitory concentration required to reduce herpes simplex virus type 1 (HSV-1) strain McIntyre induced cytopathogenicity by 50%.; format: functional; conditions: Homo sapiens; outline: as §1
HEL [5] = assay: Tested for the inhibitory concentration required to reduce TK+ Varicella-Zoster virus (TK+ VZV) strain OKA plaque formation by 50%.; format: functional, cell-based; conditions: Homo sapiens
E6SM [6] = assay: Tested for the minimum inhibitory concentration required to reduce herpes simplex virus type 1 (HSV-1) strain KOS induced cytopathogenicity by 50%.; format: functional; conditions: Homo sapiens; outline: as §1
E6SM [7] = assay: Tested for the minimum inhibitory concentration required to reduce herpes simplex virus type 1 (HSV-1) strain F induced cytopathogenicity by 50%.; format: functional; conditions: Homo sapiens; outline: as §1
E6SM [8] = assay: Tested for the minimum inhibitory concentration required to reduce thymidine kinase deficient herpes simplex virus type 1 (TK- HSV-1) strain B2006 induced cytopathogenicity by 50%.; format: functional; conditions: Homo sapiens; outline: as §1
E6SM [9] = assay: Tested for the minimum inhibitory concentration required to reduce herpes simplex virus type 1 (TK+ / TK- HSV-1) strain VMW-1837 induced cytopathogenicity by 50%.; format: functional; conditions: Homo sapiens; outline: as §1
E6SM [10] = assay: Tested for the minimum cytotoxic concentration required to cause a microscopically detectable alteration of normal cell morphology in human embryonic skin muscle (E6SM) fibroblast cell cultures.; format: functional; outline: as §1
HEL [11] = assay: Tested for the inhibitory concentration required to reduce cytomegalovirus (CMV) strain Davis plaque formation by 50%.; format: functional, cell-based; conditions: Homo sapiens; outline: as §2
HEL [12] = assay: Tested for the inhibitory concentration required to reduce cytomegalovirus (CMV) strain AD-169 plaque formation by 50%.; format: functional, cell-based; conditions: Homo sapiens; outline: as §2
E6SM [13] = assay: Tested for the minimum inhibitory concentration required to reduce herpes simplex virus type 2 (HSV-2) strain 196 induced cytopathogenicity by 50%.; format: functional; conditions: Homo sapiens; outline: as §1
HEL [14] = assay: Tested for the inhibitory concentration required to reduce TK+ Varicella-Zoster virus (TK+ VZV) strain YS plaque formation by 50%; format: functional, cell-based; conditions: Homo sapiens
HEL [15] = assay: Tested for the inhibitory concentration required to reduce thymidine kinase deficient Varicella-Zoster virus (TK- VZV) strain 07/1 plaque formation by 50%.; format: functional, cell-based; conditions: Homo sapiens
HEL [16] = assay: Tested for the inhibitory concentration required to reduce thymidine kinase deficient Varicella-Zoster virus (TK- VZV) strain YS/R plaque formation by 50%.; format: functional, cell-based; conditions: Homo sapiens
E6SM [17] = assay: Tested for the minimum inhibitory concentration required to reduce herpes simplex virus type 1 (TK- / TK + HSV-1) strain VMW-1837 induced cytopathogenicity by 50%.; format: functional; conditions: Homo sapiens; outline: as §1
HEL [18] = assay: Tested for the inhibitory concentration required to reduce thymidine kinase plus Varicella-Zoster virus (TK+ VZV) strain OKA plaque formation by 50%.; format: functional, cell-based; conditions: Homo sapiens; outline: as §2
HEL [19] = assay: Tested for the inhibitory concentration required to reduce thymidine kinase plus Varicella-Zoster virus (TK+ VZV) strain YS plaque formation by 50%; format: functional, cell-based; conditions: Homo sapiens; outline: as §2
E6SM [20] = assay: Tested for the minimum inhibitory concentration required to reduce herpes simplex virus type 2 (HSV-2) strain G induced cytopathogenicity by 50%; format: functional; conditions: Homo sapiens; outline: as §1
HEL [21] = assay: Tested for the inhibitory concentration required to reduce TK+ Varicella-Zoster virus (TK+VZV) strain YS plaque formation by 50%; format: functional, cell-based; conditions: Homo sapiens; outline: as §2
E6SM [22] = assay: Tested for the minimum inhibitory concentration required to reduce vesicular stomatitis virus(VSV) induced cytopathogenicity by 50%; format: functional; conditions: Homo sapiens
HEL [23] = assay: Tested for the inhibitory concentration required to reduce cytomegalovirus (CMV) strain AD-169 plaque formation by 50%; format: functional, cell-based; conditions: Homo sapiens; outline: as §2
HEL [24] = assay: Tested for the inhibitory concentration required to reduce thymidine kinase deficient Varicella-Zoster virus (TK-VZV) strain 07/1 plaque formation by 50%; format: functional, cell-based; conditions: Homo sapiens; outline: as §2
HEL [25] = assay: Tested for the inhibitory concentration required to reduce TK+ Varicella-Zoster virus (TK+VZV) strain OKA plaque formation by 50%; format: functional, cell-based; conditions: Homo sapiens; outline: as §2
HEL [26] = assay: Tested for the cytotoxic concentration, required to reduce cell growth by 50% in human embryonic lung (HEL) cells; format: functional; outline: as §2
HEL [27] = assay: Tested for the inhibitory concentration required to reduce thymidine kinase deficient Varicella-Zoster virus (TK-VZV) strain YS/R plaque formation by 50%; format: functional, cell-based; conditions: Homo sapiens; outline: as §2
E6SM [28] = assay: Tested for the minimum inhibitory concentration required to reduce herpes simplex virus type 1 (HSV-1) strain KOS induced cytopathogenicity by 50%; format: functional; conditions: Homo sapiens; outline: as §1
E6SM [29] = assay: Tested for the minimum inhibitory concentration required to reduce vaccinia virus(VV) induced cytopathogenicity by 50%; format: functional; conditions: Homo sapiens
E6SM [30] = assay: Tested for the minimum inhibitory concentration required to reduce herpes simplex virus type 1 (TK/ TK+HSV-1) strain VMW-1837 induced cytopathogenicity by 50%; format: functional; conditions: Homo sapiens; outline: as §1
E6SM [31] = assay: Tested for the minimum inhibitory concentration required to reduce thymidine kinase deficient herpes simplex virus type 1 (TK-HSV-1) strain B2006 induced cytopathogenicity by 50%; format: functional; conditions: Homo sapiens; outline: as §1
E6SM [32] = assay: Tested for the minimum cytotoxic concentration required to cause a microscopically detectable alteration of normal cell morphology in human embryonic skin muscle (E6SM) fibroblast cell cultures; format: functional
Outline: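 Cytotoxicity in human embryonic skin-muscle (E6SM) fibroblasts seeded in 96-well trays, scored microscopically as altered normal cell morphology. Tested up to 400 µg/mL.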

HEL [33] = assay: Tested for the inhibitory concentration required to reduce cytomegalovirus (CMV) strain Davis plaque formation by 50%; format: functional, cell-based; conditions: Homo sapiens; outline: as §2

SMILES	MIC (E6SM [1]) [µg/mL]	MIC (E6SM [2]) [µg/mL]	CC50 (HEL [3]) [µg/mL]	MIC (E6SM [4]) [µg/mL]	MIC (E6SM [6]) [µg/mL]	MIC (E6SM [7]) [µg/mL]	MIC (E6SM [8]) [µg/mL]	MCC (E6SM [10]) [µg/mL]	IC50 (HEL [11]) [µg/mL]	IC50 (HEL [12]) [µg/mL]	MIC (E6SM [13]) [µg/mL]	IC50 (HEL [15]) [µg/mL]	IC50 (HEL [16]) [µg/mL]	further results
O=c1[nH]c(=O)n(C2COC(CO)C(O)C2)cc1F (stereo unspecified)	> 400	> 400	> 50	> 400	> 400	> 400	> 400	> 400	> 40	> 40	> 400	> 40	40 (≈ 154 µM)	IC50 (HEL [5]): 40 µg/mL (≈ 154 µM); MIC (E6SM [9]): 300 µg/mL (≈ 1150 µM); IC50 (HEL [14]): > 40 µg/mL
O=c1ccn(C2COC(CO)C(O)C2)c(=O)[nH]1 (stereo unspecified)	> 400	> 400	> 50	> 400	> 400	> 400	> 400	> 400	> 40	> 40	> 400	> 40	> 40	MIC (E6SM [17]): > 400 µg/mL; IC50 (HEL [18]): > 40 µg/mL; IC50 (HEL [19]): > 40 µg/mL
Nc1ncc2ncn(C3COC(CO)C(O)C3)c2n1 (stereo unspecified)														MIC (E6SM [20]): 20 µg/mL (≈ 75.4 µM); IC50 (HEL [21]): 80 µg/mL (≈ 302 µM); MIC (E6SM [22]): > 200 µg/mL; IC50 (HEL [23]): > 50 µg/mL; IC50 (HEL [24]): 90 µg/mL (≈ 339 µM); IC50 (HEL [25]): 60 µg/mL (≈ 226 µM); CC50 (HEL [26]): 140 µg/mL (≈ 528 µM); IC50 (HEL [27]): 100 µg/mL (≈ 377 µM); MIC (E6SM [28]): 20 µg/mL (≈ 75.4 µM); MIC (E6SM [29]): > 200 µg/mL; MIC (E6SM [30]): 70 µg/mL (≈ 264 µM); MIC (E6SM [31]): 150 µg/mL (≈ 565 µM); MCC (E6SM [32]): > 400 µg/mL; IC50 (HEL [33]): > 50 µg/mL
